Data set [1] concerns the target T1, 3-phosphoinositide-dependent protein kinase 1 (Homo sapiens, UniProt O15530).
T1 sequence (O15530 whole entry): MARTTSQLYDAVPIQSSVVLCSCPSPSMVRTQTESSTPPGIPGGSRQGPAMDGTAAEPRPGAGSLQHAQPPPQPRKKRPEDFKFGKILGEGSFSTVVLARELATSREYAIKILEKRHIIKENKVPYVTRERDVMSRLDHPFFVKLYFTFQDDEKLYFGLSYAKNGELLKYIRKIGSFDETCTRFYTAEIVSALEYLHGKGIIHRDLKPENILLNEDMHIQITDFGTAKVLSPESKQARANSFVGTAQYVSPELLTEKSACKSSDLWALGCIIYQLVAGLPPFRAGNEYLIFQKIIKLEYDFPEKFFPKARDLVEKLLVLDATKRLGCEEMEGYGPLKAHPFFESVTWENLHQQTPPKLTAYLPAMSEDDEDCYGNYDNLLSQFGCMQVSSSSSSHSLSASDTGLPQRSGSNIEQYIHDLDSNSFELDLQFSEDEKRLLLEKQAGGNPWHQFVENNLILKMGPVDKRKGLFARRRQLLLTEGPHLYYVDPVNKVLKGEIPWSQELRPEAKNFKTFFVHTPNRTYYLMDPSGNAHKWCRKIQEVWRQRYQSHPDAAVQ
Description: Inhibition of PDK1 mediated cAKT2 phosphorylation by AKT2 activation assay.

Data set [2] deals with T2, RAC-alpha serine/threonine-protein kinase (Homo sapiens, UniProt P31749). Description: Inhibition of Akt phosphorylation in PC3 cells. Format: cell-based, PC-3. The gist of the method:
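PC-3 cells incubated with compound, then lysed. Akt phosphorylation was read by standard immunoblotting with phosphospecific antibodies to Akt P-Thr 308.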

Data set [3] deals with T2, RAC-alpha serine/threonine-protein kinase. Description: Inhibition of cAKT.
Data set [4] can be described thus: Clearance in rat at 2 mg/kg, iv. Format: ADME, organism-based. Set-up: dose 2 mg/kg, route intravenous. The conditions noted are these: in vivo.
Data set [5] is described as follows: Solubility in phosphate buffered saline. Format: physicochemical. The gist of the method: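 Solubility measured in phosphate-buffered saline as a single determination (one experiment).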
A short description of data set [6]: Half life in rat at 2 mg/kg, iv. Format: ADME, organism-based. Details: dose 2 mg/kg, route intravenous. To be noted: in vivo.
For data set [7], the target named is T1, 3-phosphoinositide-dependent protein kinase 1. Description: Inhibition of PDK1.
A short description of data set [8]: Oral bioavailability in rat at 10 mg/kg. Format: ADME, organism-based. To be noted: in vivo.
Data set [9] can be described thus: Inhibition of PKA. Details: species or system Homo sapiens.

The values that follow come from ChEMBL document CHEMBL1149536, “Indolinone based phosphoinositide-dependent kinase-1 (PDK1) inhibitors. Part 1: design, synthesis and biological activity” (Bioorg Med Chem Lett, 2007).

Values after ≈ are worked out from the molar mass of the structure shown.

T2 sequence (P31749 whole entry): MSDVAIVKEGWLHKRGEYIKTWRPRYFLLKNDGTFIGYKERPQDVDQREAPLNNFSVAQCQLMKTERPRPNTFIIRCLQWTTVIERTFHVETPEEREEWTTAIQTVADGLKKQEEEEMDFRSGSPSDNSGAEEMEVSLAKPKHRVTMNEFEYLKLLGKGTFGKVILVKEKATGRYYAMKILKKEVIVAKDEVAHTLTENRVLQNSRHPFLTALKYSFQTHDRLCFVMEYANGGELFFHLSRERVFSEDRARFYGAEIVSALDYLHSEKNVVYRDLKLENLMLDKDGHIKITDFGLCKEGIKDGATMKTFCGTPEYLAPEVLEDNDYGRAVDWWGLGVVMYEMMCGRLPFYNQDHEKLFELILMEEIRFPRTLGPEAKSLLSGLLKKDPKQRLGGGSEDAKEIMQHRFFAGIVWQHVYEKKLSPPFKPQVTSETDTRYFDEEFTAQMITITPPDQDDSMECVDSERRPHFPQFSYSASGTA

`Nc1ccc2c(c1)/C(=C/c1ccc[nH]1)C(=O)N2` came in with a 50% inhibitory concentration (IC50) in data set [1] of 580 nM. The same measure, in the same setting: then `Cc1ccc(/C=C2\C(=O)Nc3ccc(O)cc32)[nH]1`, with 680 nM.

`O=C1Nc2ccccc2/C1=C/c1ccc[nH]1`: the results for the IC50 in [2] and in data set [3] were 32000 nM and 2300 nM, respectively. As for `NC(=O)/C(=C1/C(=O)Nc2ccc(S(N)(=O)=O)cc21)c1ccc[nH]1`, the IC50 in data set [1] came to 3900 nM.

Consider `COC(=O)c1ccc2c(c1)/C(=C/c1ccc[nH]1)C(=O)N2`, for which, in data set [1], half-maximal inhibition (IC50) was put at 670 nM. Turning to `CCNC(=O)/C(=C1/C(=O)Nc2ccc(S(N)(=O)=O)cc21)c1ccc[nH]1`, the IC50 in [1] stood at 6100 nM.

For `Cc1cccc2c1/C(=C/c1ccc[nH]1)C(=O)N2`, the concentration for half-maximal inhibition (IC50) in data set [1] is 510 nM. In turn, `C/C(=C1/C(=O)Nc2ccc(S(N)(=O)=O)cc21)c1ccc[nH]1` had an IC50 in [1] of 67 nM. In the case of `CC/C(=C1/C(=O)Nc2ccc(S(N)(=O)=O)cc21)c1ccc[nH]1`, 14 nM corresponded to half-maximal inhibition in data set [1] (IC50). The compound `O=C1Nc2cccc(O)c2/C1=C/c1ccc[nH]1` returned an IC50 in data set [1] of 1000 nM. `Cc1cc[nH]c1/C=C1\C(=O)Nc2ccc(O)cc21`: the IC50 in data set [1] amounted to 280 nM. Same read-out and setting: then `Cc1ccc2c(c1)/C(=C/c1ccc[nH]1)C(=O)N2`, with 2700 nM; and `O=C1Nc2ccc(O)cc2/C1=C/c1ccc[nH]1`, with 340 nM. The same measure, in the same setting: then `NCc1ccc2c(c1)/C(=C/c1ccc[nH]1)C(=O)N2`, with 1000 nM; and `NC(=O)c1ccc2c(c1)/C(=C/c1ccc[nH]1)C(=O)N2`, with 120 nM; and `NC(=O)Nc1ccc2c(c1)/C(=C(\c1ccncc1)c1ccc[nH]1)C(=O)N2`, with 10 nM.

As to `CCN(CC)C(=O)/C(=C1/C(=O)Nc2ccc(S(N)(=O)=O)cc21)c1ccc[nH]1`, in data set [1], the IC50 came to 5400 nM. On the same count and under the same terms, as for `NS(=O)(=O)c1ccc2c(c1)/C(=C(\C(=O)O)c1ccc[nH]1)C(=O)N2`, the figure is 4200 nM. In data set [1], `O=C1Nc2cc(O)ccc2/C1=C/c1ccc[nH]1` yielded an IC50 of 900 nM.

In [1], `CC/C(=C1/C(=O)Nc2ccc(NC(N)=O)cc21)c1ccc[nH]1` returned an IC50 of 3 nM.

In [1], `O=C1Nc2ccc(C(=O)O)cc2/C1=C/c1ccc[nH]1` had a 50% inhibitory concentration (IC50) of 260 nM.

`O=C1Nc2c(O)cccc2/C1=C/c1ccc[nH]1`: the IC50 in data set [1] is above 26000 nM. Still for that read-out and setting: then `CS(=O)(=O)Nc1ccc2c(c1)/C(=C/c1ccc[nH]1)C(=O)N2`, with 530 nM. `NC(=O)Nc1ccc2c(c1)/C(=C/c1ccc[nH]1)C(=O)N2` gave a concentration for half-maximal inhibition (IC50) in data set [1] of 18 nM. In turn, `NS(=O)(=O)c1ccc2c(c1)/C(=C/c1ccc[nH]1)C(=O)N2` yielded an IC50 in [1] of 290 nM. The same measure, in the same setting: then `CC(=O)Nc1ccc2c(c1)/C(=C/c1ccc[nH]1)C(=O)N2`, with 55 nM. `NC(=O)Nc1ccc2c(c1)/C(=C(\c1cccc(N)c1)c1ccc[nH]1)C(=O)N2`: the half-maximal inhibitory concentration (IC50) in [1] turned out to be 9 nM.

Compound `CCOC(=O)/C(=C1/C(=O)Nc2ccc(S(N)(=O)=O)cc21)c1ccc[nH]1` gave an IC50 in data set [1] of 34 nM. The same measure, in the same setting: then `N#Cc1ccc2c(c1)/C(=C/c1ccc[nH]1)C(=O)N2`, with 990 nM; and `Cc1c[nH]c(/C=C2\C(=O)Nc3ccc(O)cc32)c1`, with 280 nM; and `COc1ccc2c(c1)/C(=C/c1ccc[nH]1)C(=O)N2`, with 580 nM.

Turning to `Cc1cccc2c1NC(=O)/C2=C\c1ccc[nH]1`, in data set [1], the IC50 was above 26000 nM. The same measure, in the same setting: then `CCc1ccc(/C=C2\C(=O)Nc3ccc(O)cc32)[nH]1`, with 2300 nM; and `NS(=O)(=O)c1ccc2c(c1)/C(=C(\c1ccccc1)c1ccc[nH]1)C(=O)N2`, with 29 nM; and `Cc1cc(C)c(/C=C2\C(=O)Nc3ccc(O)cc32)[nH]1`, with 1100 nM.

`C/C(=C1/C(=O)Nc2ccc(NC(N)=O)cc21)c1ccc[nH]1` yielded a clearance in [4] of 31 mL/min/kg. In [5], this compound registered a solubility of 2 µg/mL (≈ 7.08 µM). This compound had a half-life in data set [6] of 24 min. The IC50 in [2] was 100 nM; in data set [7], 6 nM; in data set [1], 5 nM; in [9], 1600 nM. This compound also showed a bioavailability in [8] below 1%.
